Assay type in all cases: functional
For one assay, the system named is MCF7. Kind of assay: Cytotoxicity against human MCF7 cells. Put shortly:
(§1)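 Human cancer cell lines tested: MCF-7 (breast), H-460 (lung) and SF-268 (central nervous system). Cytotoxicity was run by a previously published cell-line screening method. The same three lines were used to follow activity through fractionation.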

The test system of another assay is NCI-H460. Put plainly: Cytotoxicity against human H460 cells. Put shortly: as §1
The next assay relates to SF-268. Put plainly: Cytotoxicity against human SF268 cells. In a few lines: as §1

≈ marks a conversion by molar mass, not a printed value.

As usually defined, the GI50 is the concentration giving 50% growth inhibition. Higher therefore signals less potent growth inhibition. On to `COc1c(CC=C(C)C)c(O)c2c(O)c3c(cc2c1CC=C(C)C)O[C@H](C)CC3=O` [ADENAFLORINE A], for which the GI50 with MCF7 was determined as 0.24 µg/mL (≈ 0.585 µM); with NCI-H460, 0.16 µg/mL (≈ 0.39 µM); in the assay with SF-268, 0.13 µg/mL (≈ 0.317 µM).

Take `COc1c(CC=C(C)C)c(O)c2c(O)c3c(=O)cc(C)oc3cc2c1CC=C(C)C` [ADENAFLORINE B]: the figures for the GI50 in the assay on MCF7, in the assay with NCI-H460 and with SF-268 were 4.3 µg/mL (≈ 10.5 µM), 2.9 µg/mL (≈ 7.1 µM) and 3.9 µg/mL (≈ 9.55 µM), respectively.

As to `CC(=O)c1c2c(c3cc(OCC=C(C)C)c(CC=C(C)C)c(O)c3c1O)C=CC(C)(C)O2` [ADENAFLORINE C], the results for the GI50 in the assay on MCF7, in the assay on NCI-H460 and with SF-268 were 1.2 µg/mL (≈ 2.75 µM), 1.1 µg/mL (≈ 2.52 µM) and 1.4 µg/mL (≈ 3.21 µM), respectively.

As for `CC(=O)c1c(O)c(CC=C(C)C)c2cc(OCC=C(C)C)c3c(c2c1O)OC(C)(C)C=C3` [ADENAFLORINE D], the GI50 in the assay with MCF7 was greater than 10 µg/mL; with NCI-H460 it was 9.3 µg/mL (≈ 21.3 µM); with SF-268 it was greater than 10 µg/mL.

The values above are taken from ChEMBL document CHEMBL1146510, “New cytotoxic naphthopyrane derivatives from Adenaria floribunda” (2004).
